# Screening data deposited in PubChem by several laboratories.
# CRFBP-R2 agonist: CRF-BP/CRF-R2 complex agonism; HEK293 CRF-R2/CRF-BP, calcium dye fluorescence (FLIPR); percent of saturating CRF peptide response; activation, % at 13.2 µM; 350,000 tested, 0.46% active;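 active = activation of at least 50%, plus an integration ratio under a set limit after plate pattern correction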;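 also: plate controls were neutral control wells without compound for no effect and CRF at EC100 for full effect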
# DDE Tn7 FP inh: inhibitors of Tn7 peptide binding to human fibrin DD(E). P02675. FP displacement of FITC-Tn7 peptide from fibrin DD(E); 0% = median of compound wells per plate. inhibition, % at 8.3 µM. 370,000 tested, 0.13% active;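 active = inhibition above the mean of compounds falling within the control limits plus 3 SD of them, cut at about 14% in these data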;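 also: 0% = plate median of compound wells and 100% = 10 µM Aha-Tn7 peptide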
#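 Assay system: Human fibrin DD(E) protein | Medium: Tris buffer with calcium and detergent, pH 7.8 | Reagent: 0.1 µM fluorescent Tn7 | Compound dosing: Single point at 8.3 µM | Times: 10 min preincubation, 3 h with tracer, room temperature | Detection: Fluorescence polarization of the labelled Tn7 tracer | Controls: Aha-Tn7 high control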
# proKLK7 act: proKLK7 (human) activation, primary screen. P49862. purified proKLK7, EDANS-DABCYL substrate fluorescence; 100% is mature enzyme control, 0% vehicle. activation, % at 7 µM. 370,000 tested, 0.9% active. AID 652039;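 active = activation above the mean of all tested compounds plus 3 SD, computed per campaign excluding outliers beyond control limits, cut at about 13% in these data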
# NRP1-CendR mod: alters CendR peptide binding to human NRP-1; O14786; FAM-RPARPAR peptide binding to NRP-1, fluorescence polarization; inhibition, % at 25 µM; 360,000 tested, 0.85% active; AID 602438;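 active = inhibition or corrected inhibition above about 18%, plus a signal ratio from 0.5 to 1.5, limit read from the data, passing the limit was not always enough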
# Target sequence (O14786 whole entry, looked up): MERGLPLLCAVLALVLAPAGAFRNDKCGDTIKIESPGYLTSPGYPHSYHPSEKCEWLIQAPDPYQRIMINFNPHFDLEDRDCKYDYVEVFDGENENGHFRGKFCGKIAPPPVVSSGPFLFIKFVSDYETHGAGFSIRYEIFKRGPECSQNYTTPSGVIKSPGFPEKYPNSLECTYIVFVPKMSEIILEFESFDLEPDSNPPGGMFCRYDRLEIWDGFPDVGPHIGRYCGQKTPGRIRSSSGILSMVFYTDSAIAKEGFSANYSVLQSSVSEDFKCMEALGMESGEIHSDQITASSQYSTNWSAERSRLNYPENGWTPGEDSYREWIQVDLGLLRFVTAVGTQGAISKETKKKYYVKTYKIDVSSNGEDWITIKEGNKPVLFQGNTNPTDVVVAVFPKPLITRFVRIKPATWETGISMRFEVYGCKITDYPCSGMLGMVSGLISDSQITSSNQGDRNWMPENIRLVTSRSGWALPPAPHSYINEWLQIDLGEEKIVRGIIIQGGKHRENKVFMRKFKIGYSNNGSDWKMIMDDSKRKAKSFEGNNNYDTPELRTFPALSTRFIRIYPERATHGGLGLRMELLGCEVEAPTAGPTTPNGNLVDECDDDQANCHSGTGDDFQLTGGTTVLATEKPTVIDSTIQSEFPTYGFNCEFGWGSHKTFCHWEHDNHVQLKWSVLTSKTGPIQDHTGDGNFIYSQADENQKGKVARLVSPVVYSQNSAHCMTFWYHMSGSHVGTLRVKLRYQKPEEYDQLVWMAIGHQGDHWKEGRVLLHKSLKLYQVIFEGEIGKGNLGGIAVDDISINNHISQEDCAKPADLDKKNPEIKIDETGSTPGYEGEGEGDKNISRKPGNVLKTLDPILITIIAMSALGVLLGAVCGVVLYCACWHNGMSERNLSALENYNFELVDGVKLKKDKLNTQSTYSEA
# CRFR2-BP antag: antagonists of CRF-binding protein/CRF-R2 receptor complex. AID 588475. HEK293 CRF-R2/CRF-BP, CRF-induced calcium fluorescence. inhibition, % at 11.8 µM. 350,000 tested, 0.59% active;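 active = inhibition of the ligand-induced calcium signal above about 50% at the single tested concentration, limit read from the data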
# Tn6 DDE FP: inhibitors of Tn6 peptide binding to human fibrin DD(E); P02675; Fibrin DD(E) TRITC-Tn6 fluorescence polarization displacement; inhibition, % at 8.3 µM; 370,000 tested, 0.21% active;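 active = inhibition above a per-campaign cutoff: mean of compounds within control limits plus 3 SD, cut at about 15% in these data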;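 also: 0% = median of all compound wells on the plate and 100% = blocking peptide control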
# An asterisk follows results filed as active; . = no result shown. Hits are enriched below; roughly 2.9% of the tested compounds scored in any of these assays.
SMILES,CRFBP-R2 agonist,DDE Tn7 FP inh,proKLK7 act,NRP1-CendR mod,CRFR2-BP antag,Tn6 DDE FP
O=C(COC(=O)c1ccccc1NCCO)NCCC1=CCCCC1,-0.5,-0.5,9.8,-3.2,6.5,-0.8
COC(=O)CCC(=O)N1C2=NC3=C(C(=O)N(Cc4ccc5c(c4)OCO5)C3=O)C3N(C)c4ccccc4[C@]23C[C@H]1CO (stereo partly drawn),.,2.0,0.9,.,.,6.0
COC(=O)C1CN(Cc2ccccc2)CCS(=O)(=O)N1Cc1cn(Cc2ccccc2Br)nn1 (stereo not drawn),.,-1.9,-0.8,.,.,5.6
Cc1ccc(C(=O)Nc2ccccc2C(=O)Nc2ccccn2)cc1Cl,6.3,0.9,-0.3,27.7*,-23.8,12.1
COc1ccccc1NS(=O)(=O)c1cc(N)ccc1N1CCOCC1,-2.2,7.2,0.2,-10.1,-9.6,-1.3
FCCCOc1ccc(-c2nccc(-c3ccccn3)n2)cc1,-0.3,-0.3,-1.0,20.8*,18.7,2.7
O=C(Cn1cnc2cc([N+](=O)[O-])ccc2c1=O)NCCc1ccc(F)cc1,3.2,-1.7,-0.6,-0.8,8.7,-0.1
O=C1c2ccccc2-c2cccnc21,-1.9,-3.2,0.1,4.8,7.1,-0.6
Oc1c(Cl)cc(Cl)cc1/C=C/c1ccc2cccc(O)c2n1,86.7*,-4.0,-0.2,-92.6,-101.6,-1.0
CCc1nnn2c1Cn1c3ccccc3c(=O)n1[C@@H](C)C2,.,2.6,1.9,.,.,4.4
CC1CC(C)(C)N(C(=O)CN2C(=O)c3ccccc3C2=O)c2ccccc21 (stereo not drawn),113.8*,-2.4,-0.5,0.7,-131.6,7.2
COc1n[nH]c2nncnc12,-1.0,-9.4,0.3,28.4*,-2.7,5.5
Cc1cccc(NC(=O)c2ccc(S(=O)(=O)N3CCCC3)cc2)c1C,-5.1,4.0,-0.1,6.0,-0.2,-11.0
CC(C)Oc1ccc(F)cc1-c1cc(C(=O)NCc2ccc(F)cc2)[nH]n1,.,-7.5,0.1,27.4*,.,-3.3
Nc1c(C(=O)c2ccc(Cl)cc2)sc2nsc(SCCN3CCOCC3)c12,91.6*,-4.8,-0.5,-149.4,-73.4,-2.9
O=C(NCCc1csc(-c2ccccc2)n1)c1c(F)cccc1Cl,-0.7,0.0,-0.3,-4.7,88.4*,8.8
CCC1(c2ccccc2)NC(=O)N(CC(=O)Nc2ccc3c(c2)CCC3)C1=O (stereo not drawn),-1.6,-1.3,0.9,-3.5,-32.9,-3.8
COC(=O)[C@]12C[C@H](CC(=O)N3CCC(c4ccccc4)CC3)C(=O)N(CCc3ccc(OC)c(OC)c3)C1=C[C@H](C(C)C)O[C@@H]2C1CC1,.,-3.3,0.8,.,.,0.4
CCOc1ccc(-n2c(SCc3ccc([N+](=O)[O-])cc3)nnc2-c2ccc(OC)cc2)cc1,-0.7,-3.6,0.4,-13.4,52.6*,3.0
CCOc1ccc(S(=O)(=O)NCCC(=O)NCc2ccco2)cc1,-2.0,3.1,-0.4,3.6,17.8,-1.5
COc1cc(/C=C2\SC(=Nc3ccccc3)NC2=O)cc(Cl)c1O,212.6*,-59.6,-1.2,143.1,-158.8,-13.6
CC(C)=CCC[C@@]1(C(=O)O)[C@@H]2C/C=C(\C)CC/C=C(\C)CC[C@H]1[C@]1(CC2)CO1,.,-4.4,0.7,.,.,0.9
O=C1Nc2ccccc2N(O)N1c1cc(-c2cccc(Cl)c2)no1,49.2,10.6,-0.4,4.5,50.1*,12.2
Cc1cc(C)cc(-c2c(C(=O)c3ccc(Br)cc3)[nH]c(N)c2C(=O)NCc2ccc(Cl)cc2)c1,.,-5.9,.,.,.,0.8
C=CCn1c(N)c(C(=O)Nc2ccccc2)c2nc3ccccc3nc21,-0.7,5.5,-5.2,2.6,11.0,4.3
SMILES,CRFBP-R2 agonist,DDE Tn7 FP inh,proKLK7 act,NRP1-CendR mod,CRFR2-BP antag,Tn6 DDE FP
COc1cc(/C=N/NC(=O)c2nc(C)cc(C)n2)ccc1O,164.9*,-0.6,0.2,8.2,-156.6,-6.3
C[C@H]1[C@H](NC(=O)c2ccc(Cl)cc2)CC[C@@]23CCCN2C(=O)CCC[C@@H]13,.,0.8,.,.,.,2.5
COC(=O)C[C@@H]1CC[C@H]2[C@H](COc3ccc(NC(=O)Nc4ccc(Cl)cc4)cc3C(=O)N2C)O1,.,6.3,0.1,.,.,-4.4
C[n+]1c(-c2ccccc2)cc2c(=Cc3ccc([N+](=O)[O-])cc3)c3ccccc3n21,3.2,-0.1,-2.9,-5.9,-19.9,-1.3
C[C@H]1[C@H](NC(=O)c2cccc(C(F)(F)F)c2)CC[C@@]23CCCN2C(=O)CCC[C@@H]13,.,-1.5,.,.,.,1.3
CCOc1ccc(C(=O)NCC(c2cccs2)N2CCOCC2)cc1 (stereo not drawn),1.1,-3.0,-1.2,9.4,-5.9,-1.2
COc1ccc(CN2CCC(CNC(=O)Nc3ccc(C)c(F)c3)CC2)cc1,.,5.5,0.1,.,.,-5.0
COc1cc(/C=C2\SC(=S)N(NS(=O)(=O)c3ccc(C)cc3)C2=O)ccc1O,59.0*,-19.4,-0.4,-259.9,-34.0,-27.0
COc1ccc(F)cc1-c1cc(C(=O)NCc2cccc(C(F)(F)F)c2)[nH]n1,.,-4.6,0.7,18.0*,.,-1.4
C=CCn1c(Cc2cccs2)nnc1SCC(=O)Nc1ccc(C)cc1,.,-1.7,0.2,.,.,-1.2
Cc1oc2c(c(C)cc3oc(=O)c(CC(=O)N[C@@H](CC(C)C)C(=O)O)c(C)c32)c1C,1.6,3.9,5.4,-1.3,-5.7,3.2
CCOC(=O)C(CCCCOc1ccc([N+](=O)[O-])cc1)C(=O)OCC,-4.2,.,.,3.2,61.6*,.
O=C1C2C3C=CC(C3)C2C(=O)N1CCCO (stereo not drawn),0.4,6.2,-0.2,-2.8,69.4*,-3.5
CC[C@@H](C(=O)[C@@H](C)[C@@H](O)[C@H](C)CCc1ccc(C)c(O)c1C(=O)O)[C@H]1O[C@](CC)([C@H]2CC[C@](O)(CC)[C@H](C)O2)C[C@@H]1C,118.4*,-0.9,0.5,5.7,-2.4,-1.5
Cc1nc2c(C)cccc2cc1C(=O)N/N=C/c1ccc(O)cc1,-10.7,4.4,0.4,-11.9,71.1*,6.5
COC(=O)c1sc(-c2ccc(C(C)(C)C)cc2)cc1NC(=O)CSCC(=O)O,1.1,-5.2,-3.9,-24.6,53.6*,0.2
O=C(CSc1nc2ccc(Cl)cc2[nH]1)NCCc1ccccc1,-2.0,-1.3,0.3,28.4*,-16.6,-1.4
CCN1CC=C2C(C#N)=C(N)C(C#N)(C#N)[C@H](c3cccc(OC)c3OC)[C@H]2C1,32.5,3.5,1.4,43.6,-37.0,1.9
